Assays:
[1] = biological target: T1, Nitric oxide synthase, inducible (Mus musculus, UniProt P29477); test: Inhibition of iNOS in LPS-induced mouse RAW264.7 cells assessed as inhibition of […] at measured after 24 hrs; assay type: cell-based
T1 sequence (P29477 whole entry): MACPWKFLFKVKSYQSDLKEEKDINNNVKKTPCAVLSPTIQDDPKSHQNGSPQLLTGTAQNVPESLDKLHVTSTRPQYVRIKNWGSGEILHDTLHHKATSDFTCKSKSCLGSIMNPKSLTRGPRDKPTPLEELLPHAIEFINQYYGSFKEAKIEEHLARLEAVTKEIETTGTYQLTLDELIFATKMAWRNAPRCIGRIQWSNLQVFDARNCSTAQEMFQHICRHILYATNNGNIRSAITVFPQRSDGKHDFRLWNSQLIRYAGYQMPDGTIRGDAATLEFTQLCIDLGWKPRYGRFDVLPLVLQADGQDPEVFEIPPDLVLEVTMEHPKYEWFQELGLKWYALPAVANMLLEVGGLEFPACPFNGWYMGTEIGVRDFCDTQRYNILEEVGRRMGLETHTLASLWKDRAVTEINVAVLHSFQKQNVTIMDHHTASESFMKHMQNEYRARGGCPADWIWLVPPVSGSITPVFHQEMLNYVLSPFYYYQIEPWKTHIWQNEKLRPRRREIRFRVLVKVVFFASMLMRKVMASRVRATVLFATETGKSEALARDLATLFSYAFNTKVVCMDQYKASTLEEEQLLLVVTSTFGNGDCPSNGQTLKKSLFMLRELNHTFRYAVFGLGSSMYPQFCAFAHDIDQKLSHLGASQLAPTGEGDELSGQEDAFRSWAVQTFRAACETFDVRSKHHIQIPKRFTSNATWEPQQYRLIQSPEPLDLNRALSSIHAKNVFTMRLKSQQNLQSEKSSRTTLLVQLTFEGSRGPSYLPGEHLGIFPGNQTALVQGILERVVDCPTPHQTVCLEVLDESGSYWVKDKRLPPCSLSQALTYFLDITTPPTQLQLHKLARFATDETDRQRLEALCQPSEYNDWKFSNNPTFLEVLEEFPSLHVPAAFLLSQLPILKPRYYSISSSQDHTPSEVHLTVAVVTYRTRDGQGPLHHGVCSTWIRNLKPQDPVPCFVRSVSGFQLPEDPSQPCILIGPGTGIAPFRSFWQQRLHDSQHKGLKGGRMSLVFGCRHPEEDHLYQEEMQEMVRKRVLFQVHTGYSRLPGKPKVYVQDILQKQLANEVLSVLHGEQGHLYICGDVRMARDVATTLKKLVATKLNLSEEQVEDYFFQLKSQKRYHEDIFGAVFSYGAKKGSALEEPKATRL
Method in brief: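 Mouse RAW 264.7 macrophages were seeded at 50 000 cells/well and grown 24 h. They were pretreated with samples for 30 min, then stimulated with LPS at 5 μg/mL for 24 h. Nitrite in the supernatant was measured by Griess reagent, and inhibition was calculated against the vehicle control. IC50 came from dose–response curves, with cytotoxicity checked in parallel.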

SK-MEL = test: Cytotoxicity against human SK-MEL cells assessed as growth inhibition measured after 48 hrs by Neutral Red dye assay
LLC-PK1 = test: Cytotoxicity against pig LLC-PK1 cells assessed as growth inhibition measured after 48 hrs by Neutral Red dye assay; conditions: Sus scrofa, LLC-PK1, 48 h
Vero = test: Cytotoxicity against african green monkey Vero cells assessed as growth inhibition measured after 48 hrs by Neutral Red dye assay; conditions: Chlorocebus sabaeus
HeLa = test: Cytotoxicity against human HeLa cells assessed as growth inhibition measured after 48 hrs by Neutral Red dye assay
SK-OV-3 = test: Cytotoxicity against human SKOV3 cells assessed as growth inhibition measured after 48 hrs by Neutral Red dye assay; conditions: SK-OV-3, 48 h
BT-549 = test: Cytotoxicity against human BT549 cells assessed as growth inhibition measured after 48 hrs by Neutral Red dye assay; conditions: BT-549, 48 h
KB = test: Cytotoxicity against human KB cells assessed as growth inhibition measured after 48 hrs by Neutral Red dye assay
HL-60 = test: Inhibition of PMA induced ROS generation in human HL60 cells assessed as inhibition of ROA mediated oxidation of DCFH; assay type: functional, cell-based
Method in brief: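 HL-60 cells (0.8 × 10⁶/mL) in RPMI-1640 with 10% FBS were pretreated 30 min with compound (0.4–100 μM). PMA (100 ng/mL) was then added for 30 min, followed by DCFH-DA (5 μg/mL) for 15 min. DCF fluorescence read at Ex 485 / Em 530 nm and compared with vehicle control. Trolox served as positive control.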

C=C1C(=O)O[C@@H]2C3O[C@]3(C)CC/C=C(\C)CC[C@@H]12 (some centres undefined)
IC50 [1]: 8 µM

COc1cccc2c1C(=O)c1c(O)c3c(c(O)c1C2=O)C[C@@](O)(C(=O)CO)C[C@@H]3O[C@H]1C[C@H](N)[C@H](O)[C@H](C)O1 [DOXORUBICIN]
IC50 (SK-MEL): 1.5 µM | IC50 (LLC-PK1): 1.6 µM | IC50 (Vero): > 9.2 µM | IC50 (HeLa): 3.9 µM | IC50 (SK-OV-3): 2.6 µM | IC50 (BT-549): 3.7 µM | IC50 (KB): 3.8 µM

Cc1c(C)c2c(c(C)c1O)CCC(C)(C(=O)O)O2 (centres undefined) [TROLOX]
IC50 (HL-60): 1.4 µM
